Assay results reported in ChEMBL document CHEMBL4138068, “Aryl-alkyl-lysines: small molecular membrane-active antiplasmodial agents” (Medchemcomm, 2017).

What was measured:
[1] = Selectivity index, ratio of HC50 for haemolytic activity in human erythrocytes to IC50 for antimalarial activity against Plasmodium falciparum 3D7 cultured in human O+ erythrocytes; type: toxicity, cell-based; settings: read-out: Selectivity Index
[2] = Haemolytic activity in human erythrocytes assessed as induction of hemolysis incubated for 1 hr; type: cell-based, Erythrocyte
Outline: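 Human erythrocytes from fresh heparinized blood were suspended at 5 vol% in PBS (pH 7.4), mixed 3:1 with serially diluted compound, and incubated 1 h at 37°C. Controls were no compound and 1 vol% Triton X-100. After centrifugation, supernatant A540 gave % haemolysis relative to the Triton control. HC50 is the mean ± SEM of at least two independent experiments, each run in triplicate.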

Plasmodium falciparum [3] = experiment: Antimalarial activity against Plasmodium falciparum 3D7 cultured in human O+ erythrocytes assessed as reduction in parasite growth incubated for 48 hrs by SYBR green I based fluorescence assay; type: functional, organism-based; settings: 3D7, 48 h
Outline: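 Sorbitol-synchronized ring-stage cultures (2% haematocrit, 1% parasitaemia) were exposed to serial dilutions in complete RPMI, top concentration 10 µM, for 48 h. Chloroquine served as positive control and no compound as negative control. Lysis buffer with SYBR Green I (Tris pH 7.5, EDTA, saponin, Triton X-100) was added for 1 h in the dark at 37°C. Fluorescence was read at ex 485/em 530 nm, and IC50 came from sigmoidal curves, checked against Giemsa smears.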

Mus musculus [4] = experiment: Toxicity in Balb/c mouse assessed as effect on AST level level at 20 mg/kg, iv; type: organism-based; settings: in vivo
Mus musculus [5] = experiment: Toxicity in Balb/c mouse assessed as effect on blood electrochemical balance by measuring sodium level at 20 mg/kg, iv; type: organism-based; settings: in vivo
Mus musculus [6] = experiment: Toxicity in Balb/c mouse assessed as effect on creatinine level level at 17.5 mg/kg, iv; settings: in vivo
Mus musculus [7] = experiment: Toxicity in Balb/c mouse assessed as effect on blood electrochemical balance by measuring chloride level at 20 mg/kg, iv; type: organism-based; settings: in vivo
Plasmodium berghei [8] = experiment: (§1) Antimalarial activity against Plasmodium berghei ANKA infected in Swiss-Harlan mouse model of cerebral malaria assessed as reduction in parasitemia at 20 mg/kg, ip for 4 days dosed 2 hrs post infection and measured 5 days post infection by Giemsa staining based Peter's 4 day test; type: functional; design: scale not given: the % may be the effect or the level left
Outline: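 Female Swiss mice (6-8 weeks) were infected IP with 10⁷ P. berghei ANKA-parasitized RBCs. Two hours later, groups (n=4) received 20 mg/kg IP or PBS control, repeated every 24 h for four days. Parasitemia was read on day 5 from Giemsa-stained tail-blood smears, and survival was followed until death.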

Mus musculus [9] = experiment: Toxicity in Balb/c mouse assessed as effect on ALT level level at 20 mg/kg, iv; type: organism-based; settings: in vivo
Mus musculus [10] = experiment: Toxicity in Balb/c mouse assessed as effect on urea nitrogen level level at 20 mg/kg, iv; type: organism-based; settings: in vivo
Plasmodium berghei [11] = experiment: as §1, with “time duration for complete mouse mortality” for “reduction in parasitemia”, “test (reference value: =<7 days)” for “test”; type: functional
Outline: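 Female Swiss mice, 6-8 weeks old, infected IP with 10⁷ P. berghei ANKA parasitized RBCs. Starting 2 h post-infection, 20 mg/kg IP (PBS vehicle; PBS-only controls) every 24 h for four days, n=4. Day-5 parasitemia read from Giemsa-stained tail-blood smears; survival followed until death.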

Mus musculus [12] = experiment: Toxicity in Plasmodium berghei ANKA infected in Swiss-Harlan mouse model of cerebral malaria assessed as induction of prolonged malaise at 30 mg/kg, ip for 4 days dosed 2 hrs post infection and measured 5 days post infection by Giemsa staining based Peter's 4 day test; type: organism-based; settings: in vivo, 120 h
[13] = Toxicity in Balb/c mouse at 5.5 to 175 mg/kg, iv for 14 days; type: organism-based; settings: in vivo
Outline: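 Female Balb/c mice, 6-8 weeks old, dosed intravenously in PBS at 175, 55, 17.5 and 5.5 mg/kg. Adverse effects were observed directly for 4 h and mortality for 14 days. LD50 was calculated from survival with the Spearman-Karber equation.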

Plasmodium falciparum [14] = experiment: Antimalarial activity against […] Plasmodium falciparum RKL9 cultured in human O+ erythrocytes assessed as reduction in parasite growth incubated for 48 hrs by SYBR green I based fluorescence assay; type: functional, organism-based; settings: RKL9, 48 h
Outline: (§2)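 Sorbitol-synchronized ring-stage cultures (2% haematocrit, 1% parasitaemia) exposed for 48 h to serial dilutions in complete RPMI, top concentration 10µM. CQ was the positive control and drug-free wells the negative control. Growth was read by SYBR Green I lysis buffer, 1 h at 37°C in the dark, fluorescence ex 485/em 530 nm. IC50 came from sigmoidal curve fits, checked by Giemsa smears.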

Plasmodium falciparum [15] = experiment: Antimalarial activity against […] Plasmodium falciparum MRC2 cultured in human O+ erythrocytes assessed as reduction in parasite growth incubated for 48 hrs by SYBR green I based fluorescence assay; type: functional, organism-based; settings: MRC2, 48 h; outline: as §2
Mus musculus [16] = experiment: Toxicity in Balb/c mouse assessed as effect on blood electrochemical balance by measuring potassium level at 20 mg/kg, iv; type: organism-based; settings: in vivo
Mus musculus [17] = experiment: Toxicity in Plasmodium berghei ANKA infected in Swiss-Harlan mouse model of cerebral malaria assessed as induction of mouse death at 30 mg/kg, ip for 4 days dosed 2 hrs post infection and measured 5 days post infection by Giemsa staining based Peter's 4 day test; type: organism-based; settings: in vivo, 120 h

| SMILES | selectivity ratio [1] | HC50 at 1 h [2] [µM] | IC50 (Plasmodium falciparum [3]) [nM] | Activity (Mus musculus [4]) | Activity (Mus musculus [5]) | Activity (Mus musculus [6]) | Activity (Mus musculus [7]) | Activity (Plasmodium berghei [8]) [%] | Activity (Mus musculus [9]) | Activity (Mus musculus [10]) | Time (Plasmodium berghei [11]) [days] | Activity (Mus musculus [12]) | LD50 at 336 h [13] [mg/kg] | IC50 (Plasmodium falciparum [14]) [nM] | IC50 (Plasmodium falciparum [15]) [nM] | Activity (Mus musculus [16]) | Activity (Mus musculus [17]) |
| --- | --- | --- | --- | --- | --- | --- | --- | --- | --- | --- | --- | --- | --- | --- | --- | --- | --- |
| CCCCCCCCN(Cc1cccc2ccccc12)C(=O)C(CCCCNC(=O)OC(C)(C)C)NC(=O)OC(C)(C)C (stereo not given) | 32 | 96 | 3000 |  |  |  |  |  |  |  |  |  |  |  |  |  |  |
| CCCCCCN(Cc1cccc2ccccc12)C(=O)C(CCCCNC(=O)OC(C)(C)C)NC(=O)OC(C)(C)C.O=C(O)C(F)(F)F.O=C(O)C(F)(F)F (stereo not given) | 850 | 850 | 1000 | Non-Toxic | Non-Toxic | Non-Toxic | Non-Toxic | 60 | Non-Toxic | Non-Toxic | 12 | Toxic | 98 | 1400 | 5000 | Non-Toxic | Toxic |
| CCCCCCN(Cc1ccccc1)C(=O)C(CCCCNC(=O)OC(C)(C)C)NC(=O)OC(C)(C)C (stereo not given) |  | > 1000 | > 5000 |  |  |  |  |  |  |  |  |  |  |  |  |  |  |
| CCCCCCCCN(Cc1ccccc1)C(=O)C(CCCCNC(=O)OC(C)(C)C)NC(=O)OC(C)(C)C (stereo not given) | 141 | 564 | 4000 |  |  |  |  |  |  |  |  |  |  |  |  |  |  |
